From PubChem
The sample as a whole holds a higher share of hits than the screen did.
XBP1 UPR activ = activators of adaptive XBP1 UPR arm, primary screen, cell-based, CHO-XBP1 luciferase reporter, luminescence, uHTS; 330,000 tested, 0.33% active; activation, % at 20 µM; AID 463104, 2010; IRE1-XBP1 UPR activation; percent of tunicamycin response, DMSO as zero;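 active = versus positive control, 20 µM dose yields 30% or more activation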;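 note: 100% = tunicamycin at 10 µg/mL and 0% = DMSO only wells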
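Signal: luciferase luminescence; Assay system: CHO-XBP1 luciferase reporter cells; Amount: one thousand reporter cells per well; Dosing: 20 µM single concentration, DMSO 1%; Benchmarks: high control tunicamycin 10 µg/mL final, low control DMSO vehicle only; Schedule: 6 h compound exposure at 37 °C, 5% CO2; Evaluation: percent activation relative to tunicamycin reference.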
CHOP inh = inhibitors of CHOP promoter induction, primary screen, cell-based, unfolded protein response, luciferase reporter. CHO-K1 CHOP-promoter luciferase, tunicamycin-induced, 15-18 h. inhibition, % at 10 µM. 220,000 tested, 3.8% active. AID 2732, 2010;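 active = compounds that reduced the stress-induced luciferase reporter signal by more than about 70% of percent inhibition, limit read from the data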;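 note: 0% = tunicamycin plus vehicle and 100% = wells without tunicamycin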
FXN GAA850 act = FXN promoter activators, primary screen, cell-based, luciferase luminescence, HEK293 lucGAA850. HEK293 lucGAA850 FXN promoter luciferase reporter, 24 h; percent of 10 µM SAHA response. activation, % at 6 µM. 360,000 tested, 0.56% active. AID 540364, 2011;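 active = activation above the average of all compounds screened plus 3 SD, cutoff fixed separately per campaign, cut at about 7.5% in these data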;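 note: 0% = DMSO wells and 100% = 10 µM SAHA wells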
CHOP UPR activ = activators of apoptotic CHOP UPR arm, primary screen, cell-based, CHO-CHOP luciferase reporter, luminescence, uHTS; UPR activation; percent of tunicamycin response over DMSO baseline; AID 449763, 2010; 330,000 tested, 0.34% active; activation, % at 10 µM;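 active = at 10 µM dose, activation of 40% or more, normalized to positive control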;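 note: 100% = tunicamycin at 10 µg/mL and 0% = DMSO alone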
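Assay system: CHO-CHOP cells, stable luciferase reporter of PERK-eIF2a-CHOP signalling / Buffer or medium: F12 plus 10% serum / Compound dosing: one dose, 10 µM in 0.5% DMSO / Times: 6 h compound treatment, 37 °C / Technique: luciferase luminescence / Read-out: % reporter activation, DMSO baseline versus tunicamycin full activation / Benchmarks: tunicamycin and DMSO controls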
UPR XBP1 confirm = IRE1-XBP1 UPR arm activators, confirmation, cell-based, CHO-XBP1 luciferase reporter, luminescence, single concentration; shares compounds with XBP1 UPR activ; activation, % at 20 µM; 1,000 tested, 63% active; AID 485299, 2010;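 active = reporter signal at least 30% of the positive control's activation in two or more of four replicate wells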;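 note: plate controls were DMSO negative control for no effect and tunicamycin 10 µg/mL positive control for full effect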
Numbers without * were called inactive; . = no result given.

SMILES	XBP1 UPR activ	CHOP inh	FXN GAA850 act	CHOP UPR activ	UPR XBP1 confirm
COc1ccc(C(=O)NC(=S)NNC(=O)[C@H]2C[C@@H]2c2ccccc2)cc1OC	65*	34	0	1	14
C[C@@H]1COC(=O)[C@H](Cc2ccc(F)cc2)CC/C=C/C[C@@H](CC(=O)N[C@@H](CO)Cc2ccccc2)C(=O)N1	-2	.	3	2	.
COC(=O)N1CCCCC1c1cc(C(=O)N2CCOCC2)no1 (configuration not stated)	.	.	-1	.	.
COc1ccccc1CC(=O)Nc1ccc(-c2noc(COc3ccc(Cl)c(C)c3)n2)cc1	31*	-12	-3	6	8
COc1cnc(-c2ccccn2)nc1Sc1ccc(Cl)cc1	32*	30	-3	8	8
Cc1cc(-n2c(SCC(=O)Nc3ccc(Br)cc3)nc3n[nH]c(C)c3c2=N)ccc1Cl	36*	.	3	5	20
CC(C)N(C(=O)[C@H]1C[C@H](CC(=O)NCc2cccc(C(F)(F)F)c2)C(=O)N2CCc3c([nH]c4ccc(Cl)cc34)[C@]12C)C(C)C	55*	.	1	9	70*
Nc1nc(Nc2cccc(C(F)(F)F)c2)nc(C(F)(F)F)n1	34*	-5	7	1	49*
Cc1ccc2nc(SCC(=O)Nc3ccc(C(N)=O)cc3)[nH]c2c1	-1	24	2	0	.
COc1cc(OC)c(C2Nc3cccc4cccc(c34)N2)c(OC)c1	13	.	0	-1	.
O=C(Nc1ccccc1F)c1coc(=O)c(Br)c1	14	-25	2	3	.
Cc1ccc([C@H]2N[C@]3(CCCN(Cc4ccc(Cl)cc4)C3=O)[C@H]3C(=O)N(C)C(=O)[C@@H]23)cc1	.	.	-2	.	.
COc1ccccc1CNCC(O)Cn1c2ccccc2c2ccccc21 (configuration not stated)	30*	51	-1	3	29
COC(=O)N(C)C[C@@H]1OCc2cnnn2CCCC(=O)N([C@H](C)CO)C[C@@H]1C	.	.	-1	.	.
O=C(NC(=S)N1CC=CCC1)c1ccccc1	.	.	1	.	.
Nc1nc(=S)ss1	.	.	-3	.	.
Cn1cc(/C=C(\C#N)C(=O)Nc2cccc([N+](=O)[O-])c2)c2ccccc21	79*	-36	-1	26	73*
CC(C)(C)c1ccccc1NC(=O)Nc1nc(C(N)Cc2ccc(F)cc2)cs1 (configuration not stated)	.	.	-4	.	.
Cc1ccnc(NC(=O)c2cccc(OC(F)F)c2)n1	1	.	4	4	.
O=C(COc1ccc2ccc(=O)oc2c1)Nc1c(Cl)cccc1C(F)(F)F	31*	.	0	-2	-2
Cc1cc(N2CCN(c3nc(-c4ccc([N+](=O)[O-])cc4)cs3)CC2)c2ccccc2n1	68*	82*	-2	9	39*
COc1cc(/C=N/Nc2nc(Nc3ccccc3)nc(-n3nc(C)cc3C)n2)cc(OC)c1OC	72*	-27	-5	19	90*
Cc1cc(C)nc(NS(=O)(=O)c2ccc(NC(=O)c3cc4c(=O)n5cccc(C)c5nc4n3C)cc2)n1	101*	.	-1	10	4
Cc1ccc([N+](=O)[O-])cc1S(=O)(=O)Nc1ccc(-c2ccc(N3CCOCC3)nn2)cc1	1	.	2	3	.
CC(=O)NC(c1ccc(F)c(F)c1)c1nc(-c2cnn(C)c2)cs1 (configuration not stated)	.	.	-1	.	.
SMILES	XBP1 UPR activ	CHOP inh	FXN GAA850 act	CHOP UPR activ	UPR XBP1 confirm
C[C@H](CO)N1C[C@H](C)[C@@H](CN(C)C(=O)Nc2ccc(C(F)(F)F)cc2)Oc2c(NC(=O)Nc3ccc(C(F)(F)F)cc3)cccc2C1=O	37*	.	-5	7	28
Cc1ccc2[nH]c3c(=O)n(CC(=O)N4CC(C)CC(C)C4)ncc3c2c1 (configuration not stated)	32*	.	-1	4	1
NS(=O)(=O)c1ccc(NC(=O)CCC(=O)O)cc1	.	.	0	.	.
Cc1cc(C)c(C)c(S(=O)(=O)N2CCNC(=O)C2)c1C	.	.	0	.	.
CC1=CC(C)[C@H](/C=N/n2c(=O)[nH]c3c([nH]c4ccc(C)cc43)c2=O)C(C)C1 (some centres not stated)	87*	26	-1	3	99*
CCCN1C(=O)/C(=C/c2ccc(N3CCCC3)c(C)c2)NC1=S	2	68	0	4	.
Cc1cccc(-c2n[nH]nc2C2=CC(=O)CC(C)(C)C2)c1	.	.	1	.	.
CC(C)CN=C(NS(=O)(=O)c1ccccc1)C(Cl)(Cl)Cl	47*	54	-2	10	60*
CC(=O)c1ccc(-c2cnc3c(NC=O)cc(-c4cnn(C)c4)cn23)cc1	.	.	1	.	.
COc1cc(OC)cc(C(=O)NNC(=O)c2ccccn2)c1	2	16	2	-2	.
COc1cc(-c2noc(C)c2/C=C/c2ccc(OC(C)=O)cc2)cc(OC)c1OC	32*	.	1	3	32*
COc1ccccc1NC(CC(=O)c1ccccc1)C(=O)OCC(=O)c1ccc(C)c(C)c1 (configuration not stated)	36*	3	6	2	-2
COc1ccc(C(CCN(Cc2ccc(OC)c(OC)c2)C(C)=O)c2ccccc2)cc1 (configuration not stated)	-3	2	3	-3	.
Cc1cc(N)c2ccccc2[n+]1CCCCCCCCCC[n+]1c(C)cc(N)c2ccccc21	.	-4	.	.	.
Cc1cc(C)c2c(c1)/C(=N/Nc1ccc(S(N)(=O)=O)cc1[N+](=O)[O-])CCC2	76*	16	2	16	50*
Cn1nc(C(F)(F)F)c(/C=N/OC(=O)c2ccccc2Cl)c1SCc1ccccc1Cl	89*	35	-1	26	98*
c1ccc(-c2sc3ccccc3c2-c2ccc(OCCN3CCCC3)cc2)cc1	32*	.	-1	3	19
O=C(Nc1ccc(-c2nc3c(ccc4ccccc43)o2)cc1)c1ccco1	33*	79*	2	18	15
C[C@@H]1CN([C@@H](C)CO)S(=O)(=O)c2ccc(Br)cc2O[C@H]1CN(C)C(=O)C1CCOCC1	.	.	0	.	.
O=C(NCc1cccc(F)c1)Nc1nnc([C@@H]2C[C@H](O)[C@@H](CO)O2)s1	.	.	0	.	.
